From ChEMBL document CHEMBL1144581, “alpha-Amino acid derivatives as proton pump inhibitors and potent anti-ulcer agents” (2007)
One block for each compound: values may come before it. Active and inactive are the calls of the source. The rule behind the calls is not given here.

Experiments:
Rattus norvegicus [1] = organism: Rattus norvegicus; experiment: Inhibition of gastric H+/K(+)-ATPase activity in Sprague-Dawley rat microsomal vesicles at 10 umol; format: microsomes; details: Stomach, Microsome
Method in brief: (§1)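 Rat gastric microsomes were prepared by density gradient and differential centrifugation. The medium held 40 mM Tris-HCl pH 7.4, 2 mM MgCl2, 10 mM KCl (water for blank) and […] vesicular protein. Compound was preincubated 30 min at 37 °C. Tris-ATP at 0.3, 1.0 or 3 mM was then added for 20 min and stopped with chilled 10% TCA. Released Pi was read at 530 nm; % inhibition vs control.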

Rattus norvegicus [2] = organism: Rattus norvegicus; experiment: Antisecretory activity in rat pylorus ligation-induced ulcer model determined by ratio of free acidity inhibition in drug treated to untreated control; format: functional
Method in brief: (§2)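 Sprague Dawley rats (130-150 g) fasted 24 h with water ad libitum; pylorus ligated through a midline incision under ether anesthesia. Dosing oral, 1 h before ligation. Gastric juice free and total acidity titrated against 0.01 N NaOH, with Topfer's reagent and phenolphthalein as indicators. Values expressed as ratio of percent inhibition, treated vs control group.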

Rattus norvegicus [3] = organism: Rattus norvegicus; experiment: Antisecretory activity in rat pylorus ligation-induced ulcer model determined by ratio of total acidity inhibition in drug treated to untreated control; format: functional; method in brief: as §2
Rattus norvegicus [4] = organism: Rattus norvegicus; experiment: Inhibition of gastric H+/K(+)-ATPase activity in Sprague-Dawley rat microsomal vesicles at 1000 uM in presence of 3.0 mM of ATP; format: microsomes; details: Stomach, Microsome; method in brief: as §1
Rattus norvegicus [5] = experiment: Antisecretory activity in rat pylorus ligation-induced ulcer model assessed as inhibition of free acidity of gastric juice at 20 mg/kg; format: functional, organism-based; design: dose 20 mg/kg; method in brief: as §2
Rattus norvegicus [6] = organism: Rattus norvegicus; experiment: Inhibition of p-NPPase in Sprague-Dawley rat microsomal vesicles at 300 uM in presence of 3.0 mM of p-NPP; format: microsomes; details: Microsome
Method in brief: (§3)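 Rat gastric microsomes were assayed in 10 mM PIPES/Tris pH 7.0 with 5 mM KCl. Compound was preincubated 30 min at 37 °C. p-NPP at 1.0, 3.0 or 5.0 mM was added and incubated 20 min at 37 °C, then stopped with 0.5 N NaOH. p-Nitrophenol release was read at 410 nm; % inhibition vs control.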

Rattus norvegicus [7] = organism: Rattus norvegicus; experiment: Inhibition of p-NPPase in Sprague-Dawley rat microsomal vesicles at 10 uM in presence of 1.0 mM of p-NPP; format: microsomes; details: Microsome; method in brief: as §3
Rattus norvegicus [8] = organism: Rattus norvegicus; experiment: Inhibition of gastric H+/K(+)-ATPase activity in Sprague-Dawley rat microsomal vesicles at 30 uM in presence of 1.0 mM of ATP; format: microsomes; details: Stomach, Microsome; method in brief: as §1
Rattus norvegicus [9] = organism: Rattus norvegicus; experiment: Inhibition of p-NPPase in Sprague-Dawley rat microsomal vesicles at 3 uM in presence of 3.0 mM of p-NPP; format: microsomes; details: Microsome; method in brief: as §3
Rattus norvegicus [10] = organism: Rattus norvegicus; experiment: Inhibition of p-NPPase in Sprague-Dawley rat microsomal vesicles at 3 uM in presence of 1.0 mM of p-NPP; format: microsomes; details: Microsome; method in brief: as §3
Rattus norvegicus [11] = organism: Rattus norvegicus; experiment: Inhibition of gastric H+/K(+)-ATPase activity in Sprague-Dawley rat microsomal vesicles at 300 uM in presence of 0.3 mM of ATP; format: microsomes; details: Stomach, Microsome; method in brief: as §1
Rattus norvegicus [12] = organism: Rattus norvegicus; experiment: Inhibition of p-NPPase in Sprague-Dawley rat microsomal vesicles at 100 uM in presence of 1.0 mM of p-NPP; format: microsomes; details: Microsome; method in brief: as §3
Rattus norvegicus [13] = organism: Rattus norvegicus; experiment: Inhibition of p-NPPase in Sprague-Dawley rat microsomal vesicles at 30 uM in presence of 3.0 mM of p-NPP; format: microsomes; details: Microsome; method in brief: as §3
Rattus norvegicus [14] = organism: Rattus norvegicus; experiment: Inhibition of gastric H+/K(+)-ATPase activity in Sprague-Dawley rat microsomal vesicles at 300 uM in presence of 3.0 mM of ATP; format: microsomes; details: Stomach, Microsome; method in brief: as §1
Rattus norvegicus [15] = organism: Rattus norvegicus; experiment: Inhibition of gastric H+/K(+)-ATPase activity in Sprague-Dawley rat microsomal vesicles at 3 uM in presence of 1.0 mM of ATP; format: microsomes; details: Stomach, Microsome; method in brief: as §1
Rattus norvegicus [16] = organism: Rattus norvegicus; experiment: Inhibition of gastric H+/K(+)-ATPase activity in Sprague-Dawley rat microsomal vesicles at 1000 uM in presence of 0.3 mM of ATP; format: microsomes; details: Stomach, Microsome; method in brief: as §1
Rattus norvegicus [17] = organism: Rattus norvegicus; experiment: Inhibition of gastric H+/K(+)-ATPase activity in Sprague-Dawley rat microsomal vesicles at 1000 uM in presence of 1.0 mM of ATP; format: microsomes; details: Stomach, Microsome; method in brief: as §1
Rattus norvegicus [18] = organism: Rattus norvegicus; experiment: Inhibition of p-NPPase in Sprague-Dawley rat microsomal vesicles at 300 uM in presence of 1.0 mM of p-NPP; format: microsomes; details: Microsome; method in brief: as §3
Rattus norvegicus [19] = organism: Rattus norvegicus; experiment: Inhibition of p-NPPase in Sprague-Dawley rat microsomal vesicles at 30 uM in presence of 1.0 mM of p-NPP; format: microsomes; details: Microsome; method in brief: as §3
Rattus norvegicus [20] = organism: Rattus norvegicus; experiment: Inhibition of gastric H+/K(+)-ATPase activity in Sprague-Dawley rat microsomal vesicles at 3 uM in presence of 3.0 mM of ATP; format: microsomes; details: Stomach, Microsome; method in brief: as §1
Rattus norvegicus [21] = organism: Rattus norvegicus; experiment: Inhibition of p-NPPase in Sprague-Dawley rat microsomal vesicles at 10 uM in presence of 3.0 mM of p-NPP; format: microsomes; details: Microsome; method in brief: as §3
Rattus norvegicus [22] = organism: Rattus norvegicus; experiment: Inhibition of gastric H+/K(+)-ATPase activity in Sprague-Dawley rat microsomal vesicles at 10 uM in presence of 0.3 mM of ATP; format: microsomes; details: Stomach, Microsome; method in brief: as §1
Rattus norvegicus [23] = organism: Rattus norvegicus; experiment: Inhibition of gastric H+/K(+)-ATPase activity in Sprague-Dawley rat microsomal vesicles at 100 uM in presence of 1.0 mM of ATP; format: microsomes; details: Stomach, Microsome; method in brief: as §1
Rattus norvegicus [24] = organism: Rattus norvegicus; experiment: Inhibition of gastric H+/K(+)-ATPase activity in Sprague-Dawley rat microsomal vesicles at 300 uM in presence of 1.0 mM of ATP; format: microsomes; details: Stomach, Microsome; method in brief: as §1
Rattus norvegicus [25] = organism: Rattus norvegicus; experiment: Inhibition of gastric H+/K(+)-ATPase activity in Sprague-Dawley rat microsomal vesicles at 100 uM in presence of 3.0 mM of ATP; format: microsomes; details: Stomach, Microsome; method in brief: as §1
Rattus norvegicus [26] = experiment: Antisecretory activity in rat pylorus ligation-induced ulcer model assessed as inhibition of total acidity of gastric juice at 20 mg/kg; format: functional, organism-based; design: dose 20 mg/kg; method in brief: as §2
Rattus norvegicus [27] = organism: Rattus norvegicus; experiment: Inhibition of p-NPPase in Sprague-Dawley rat microsomal vesicles at 100 uM in presence of 3.0 mM of p-NPP; format: microsomes; details: Microsome; method in brief: as §3
Rattus norvegicus [28] = organism: Rattus norvegicus; experiment: Inhibition of p-NPPase in Sprague-Dawley rat microsomal vesicles at 30 uM in presence of 5.0 mM of p-NPP; format: microsomes; details: Microsome; method in brief: as §3
Rattus norvegicus [29] = organism: Rattus norvegicus; experiment: Inhibition of p-NPPase in Sprague-Dawley rat microsomal vesicles at 10 uM in presence of 5.0 mM of p-NPP; format: microsomes; details: Microsome; method in brief: as §3
Rattus norvegicus [30] = organism: Rattus norvegicus; experiment: Inhibition of p-NPPase in Sprague-Dawley rat microsomal vesicles at 1000 uM in presence of 1.0 mM of p-NPP; format: microsomes; details: Microsome; method in brief: as §3
Rattus norvegicus [31] = organism: Rattus norvegicus; experiment: Inhibition of p-NPPase in Sprague-Dawley rat microsomal vesicles at 100 uM in presence of 5.0 mM of p-NPP; format: microsomes; details: Microsome; method in brief: as §3
Rattus norvegicus [32] = organism: Rattus norvegicus; experiment: Inhibition of gastric H+/K(+)-ATPase activity in Sprague-Dawley rat microsomal vesicles at 10 uM in presence of 1.0 mM of ATP; format: microsomes; details: Stomach, Microsome; method in brief: as §1
Rattus norvegicus [33] = organism: Rattus norvegicus; experiment: Inhibition of gastric H+/K(+)-ATPase activity in Sprague-Dawley rat microsomal vesicles at 100 uM in presence of 0.3 mM of ATP; format: microsomes; details: Stomach, Microsome; method in brief: as §1
Rattus norvegicus [34] = organism: Rattus norvegicus; experiment: Inhibition of gastric H+/K(+)-ATPase activity in Sprague-Dawley rat microsomal vesicles at 30 uM in presence of 3.0 mM of ATP; format: microsomes; details: Stomach, Microsome; method in brief: as §1
Rattus norvegicus [35] = organism: Rattus norvegicus; experiment: Inhibition of gastric H+/K(+)-ATPase activity in Sprague-Dawley rat microsomal vesicles at 10 uM in presence of 3.0 mM of ATP; format: microsomes; details: Stomach, Microsome; method in brief: as §1
Rattus norvegicus [36] = organism: Rattus norvegicus; experiment: Inhibition of p-NPPase in Sprague-Dawley rat microsomal vesicles at 1000 uM in presence of 3.0 mM of p-NPP; format: microsomes; details: Microsome; method in brief: as §3
Rattus norvegicus [37] = organism: Rattus norvegicus; experiment: Inhibition of gastric H+/K(+)-ATPase activity in Sprague-Dawley rat microsomal vesicles at 30 uM in presence of 0.3 mM of ATP; format: microsomes; details: Stomach, Microsome; method in brief: as §1
Rattus norvegicus [38] = organism: Rattus norvegicus; experiment: Inhibition of gastric H+/K(+)-ATPase activity in Sprague-Dawley rat microsomal vesicles at 3 uM in presence of 0.3 mM of ATP; format: microsomes; details: Stomach, Microsome; method in brief: as §1

inhibition (Rattus norvegicus [1]): 62%
Structure (SMILES): COC(=O)[C@@H]1CCCN1C(=O)/C=C/c1ccccc1
Activity (Rattus norvegicus [2]): 0.47
Activity (Rattus norvegicus [3]): 0.59

inhibition (Rattus norvegicus [1]): 32%
Structure (SMILES): O=C(O)[C@@H]1CCC(=O)N1Cc1ccccc1Cl
Activity (Rattus norvegicus [2]): 0.66
Activity (Rattus norvegicus [3]): 0.51

inhibition (Rattus norvegicus [1]): 46%
Structure (SMILES): Cc1ccccc1CN1C(=O)CC[C@H]1C(=O)O
Activity (Rattus norvegicus [2]): 0.92
Activity (Rattus norvegicus [3]): 0.89

inhibition (Rattus norvegicus [1]): 71%
Structure (SMILES): O=C(O)[C@@H]1CCC(=O)N1Cc1ccccc1Cc1ccccc1
Activity (Rattus norvegicus [2]): 0.48
Activity (Rattus norvegicus [3]): 0.33

inhibition (Rattus norvegicus [4]): 50%
inhibition (Rattus norvegicus [6]): 35%
inhibition (Rattus norvegicus [7]): 16%
inhibition (Rattus norvegicus [1]): 59%
inhibition (Rattus norvegicus [8]): 12%
inhibition (Rattus norvegicus [9]): 26%
inhibition (Rattus norvegicus [10]): 13%
inhibition (Rattus norvegicus [11]): 51%
inhibition (Rattus norvegicus [12]): 42%
inhibition (Rattus norvegicus [13]): 8%
inhibition (Rattus norvegicus [14]): 46%
inhibition (Rattus norvegicus [15]): 12%
inhibition (Rattus norvegicus [16]): 67%
inhibition (Rattus norvegicus [17]): 55%
inhibition (Rattus norvegicus [18]): 56%
inhibition (Rattus norvegicus [19]): 33%
inhibition (Rattus norvegicus [20]): 25%
inhibition (Rattus norvegicus [21]): 16%
inhibition (Rattus norvegicus [22]): 23%
inhibition (Rattus norvegicus [23]): 16%
inhibition (Rattus norvegicus [24]): 51%
inhibition (Rattus norvegicus [25]): 28%
inhibition (Rattus norvegicus [27]): 18%
inhibition (Rattus norvegicus [28]): 13%
inhibition (Rattus norvegicus [29]): 5%
inhibition (Rattus norvegicus [30]): 85%
inhibition (Rattus norvegicus [31]): 16%
inhibition (Rattus norvegicus [32]): 28%
inhibition (Rattus norvegicus [33]): 32%
inhibition (Rattus norvegicus [34]): 34%
inhibition (Rattus norvegicus [35]): 30%
inhibition (Rattus norvegicus [36]): 38%
inhibition (Rattus norvegicus [37]): 27%
inhibition (Rattus norvegicus [38]): 20%
Structure (SMILES): O=C1N[C@H](C(=O)O)[C@H](/C=C/c2ccccc2)O1 (relative stereo)
Activity (Rattus norvegicus [5]): Active
Activity (Rattus norvegicus [26]): Active
Activity (Rattus norvegicus [2]): 0.96
Activity (Rattus norvegicus [3]): 1.07

inhibition (Rattus norvegicus [1]): 68%
Structure (SMILES): CCOC(=O)N1CCC[C@H]1C(=O)OC
Activity (Rattus norvegicus [2]): 0.59
Activity (Rattus norvegicus [3]): 0.64

inhibition (Rattus norvegicus [1]): 55%
Structure (SMILES): O=C(O)[C@H]1CCC(=O)N1Cc1ccccc1
Activity (Rattus norvegicus [2]): 0.46
Activity (Rattus norvegicus [3]): 0.51
